Experimental data taken from ChEMBL document CHEMBL4610072, “Polyacetylenes from Oplopanax horridus and Panax ginseng: Relationship between Structure and PPARγ Activation” (J Nat Prod, 2020).

Tests used:
Assay type in all cases: cell-based
HEK293 [1] = assay: Cytotoxicity against HEK293 cells assessed as cell viability at 10 uM after 24 hrs by resazurin conversion assay; conditions: human, hek293, 24 h
In short: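 HEK293 cells seeded 5 × 10^5 per well, grown overnight, then exposed to 10 μM compound in stripped DMEM for 24 h; vehicle 0.4% DMSO. Wells PBS-washed, then 10 μg/mL resazurin in PBS added for 4 h; conversion read by fluorescence (excitation 535 nm). Viability relative to vehicle; at least three experiments, four technical replicates each.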

[2] = (§1) Cytotoxicity against HEK293 cells assessed as cell viability at 3 uM after 18 hrs by luciferase assay relative to control; conditions: human, HEK293 cells; read-out: Activity
In short: (§2)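 HEK293 cells calcium-phosphate co-transfected with PPARγ expression plasmid, PPRE-luciferase reporter and pEGFP-N1; 6 h later reseeded at 4 × 10^5/well in DMEM with 5% charcoal-stripped serum and given 3 μM compound for 18 h; vehicle 0.1% DMSO. After lysis, EGFP fluorescence relative to vehicle gave viability; n = 3–4, four technical replicates.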

HEK293 [3] = assay: as §1; conditions: human, hek293, 18 h, 3 µM; in short: as §2
[4] = molecular target: T1, Peroxisome proliferator-activated receptor gamma (Homo sapiens) (UniProt P37231); assay: Activation of human PPARgamma expressed in HEK293 cells assessed as maximum fold activation at 0.1 to 30 uM incubated for 18 hrs by luciferase reporter assay relative to control
T1 sequence (whole entry): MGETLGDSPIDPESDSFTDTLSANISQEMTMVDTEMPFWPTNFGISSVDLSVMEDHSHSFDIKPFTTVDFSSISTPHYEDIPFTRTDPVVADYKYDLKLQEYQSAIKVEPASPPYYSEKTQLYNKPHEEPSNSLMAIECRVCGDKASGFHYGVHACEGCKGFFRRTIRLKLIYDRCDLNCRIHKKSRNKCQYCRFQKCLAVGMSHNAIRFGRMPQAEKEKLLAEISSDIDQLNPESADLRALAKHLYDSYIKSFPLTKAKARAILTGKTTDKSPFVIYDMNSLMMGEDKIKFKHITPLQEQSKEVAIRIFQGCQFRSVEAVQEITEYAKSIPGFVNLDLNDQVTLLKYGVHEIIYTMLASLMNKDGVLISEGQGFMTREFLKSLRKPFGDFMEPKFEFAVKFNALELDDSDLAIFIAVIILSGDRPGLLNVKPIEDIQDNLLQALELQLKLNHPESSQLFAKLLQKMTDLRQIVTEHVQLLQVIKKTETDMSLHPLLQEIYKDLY

Compound	Activity (HEK293 [1])	also measured
OCCCCCCCC/C=C\[C@H](O)C#CC#C[C@@H](O)CCO	Non-Toxic	–
CCCCCCC[C@H](O)/C=C/C#CC#C[C@H](O)CC	Non-Toxic	–
CCCCCCC/C=C\[C@H](O)C#CC#C[C@@H](O)CCO	Non-Toxic	–
C=C[C@@H](O)C#CC#CC/C=C\CCCCCCCCO	Non-Toxic	viability at 18 h, 3 µM [2]: > 70%
C=C[C@@H](O)C#CC#CCC1OC1CCCCCCC (some centres undefined)	Non-Toxic	viability at 18 h, 3 µM [2]: > 70%
C=C[C@@H](O)C#CC#C/C=C/[C@@H](O)CCCCCCC	Non-Toxic	–
CC[C@H](O)C#CC#C[C@@H](O)/C=C\CCCCCCCCOC(C)=O [OPLOPANDIOL ACETATE]	Non-Toxic	–
CCCCCCC[C@@H]1O[C@@H]1CC#CC#CC(=O)CC	Non-Toxic	–
C=C[C@@H](O)C#CC#C/C=C/[C@@H](O)CCCCCCCCOC(C)=O	Non-Toxic	–
C=C[C@H](O)C#CC#C[C@@H](O)/C=C\CCCCCCCCO	Non-Toxic	–
C=C[C@H](O)C#CC#C[C@@H](O)/C=C\CCCCCCC	Non-Toxic	Activity (HEK293 [3]): Toxic
CC[C@@H](O)C#CC#C/C=C/[C@@H](O)CCCCCCCCO	Non-Toxic	–
CC[C@H](O)C#CC#C[C@@H](O)/C=C\CCCCCCCCO	Non-Toxic	–
CCCCCCC(O)/C=C\[C@H](O)C#CC#C[C@@H](O)CC (some centres undefined)	Non-Toxic	–
CC(=O)OCCCCCCCC/C=C\[C@H](O)C#CC#C[C@@H](O)CCO	Non-Toxic	–
C=C[C@@H](O)C#CC#CC/C=C\CCCCCCC	Non-Toxic	viability at 18 h, 3 µM [2]: > 70%
C=C[C@@H](O)C#CC#CC/C=C\CCCCCCCCOC(C)=O	Non-Toxic	viability at 18 h, 3 µM [2]: > 70%
C=C[C@@H](O)C#CC#C[C@@H](O)/C=C\CCCCCCC [FALCARINDIOL]	–	Emax [4]: 3.26
CCCCCCC/C=C\[C@H](O)C#CC#C[C@@H](O)CC [OPLOPANDIOL]	Non-Toxic	–
C=C[C@H](O)C#CC#C[C@@H](O)/C=C\CCCCCCCCOC(C)=O	Non-Toxic	–
C=CCCCCC[C@@H]1O[C@@H]1CC#CC#CC(=O)CC	Non-Toxic	–
C=C[C@@H](O)C#CC#C/C=C/[C@@H](O)CCCCCCCCO	Non-Toxic	–
C=C[C@H](O)C#CC#C[C@@H](O)/C=C\C(O)CCCCCC (some centres undefined)	Non-Toxic	–
CC[C@@H](O)C#CC#C/C=C/[C@@H](O)CCCCCCCCOC(C)=O	Non-Toxic	–
